From ChEMBL document CHEMBL4219162, “Adamantane amine-linked chloroquinoline derivatives as chloroquine resistance modulating agents in Plasmodium falciparum” (Bioorg Med Chem Lett, 2018)

Experiments:
CHO = assay: Cytotoxicity against CHO cells by MTT assay; assay type: cell-based; settings: Cricetulus griseus
Summary of the method: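 Chinese hamster ovary cell growth and survival read by viable-cell reduction of yellow MTT to purple-blue formazan. IC50 derived. Emetine served as the cytotoxic reference drug.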

[1] = Reversal modification index, ratio of IC50 for chloroquine-resistant Plasmodium falciparum K1 infected in normal type A human erythrocytes to IC50 for chloroquine-sensitive Plasmodium falciparum NF54 infected in normal type A human erythrocytes relative to […]; assay type: functional
Summary of the method: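 Reversal modification index taken as the resistance index (IC50 K1/IC50 NF54) of each compound relative to the resistance index of chloroquine.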

[2] = Resistance index, ratio of IC50 for chloroquine-resistant Plasmodium falciparum K1 infected in normal type A human erythrocytes to IC50 for chloroquine-sensitive Plasmodium falciparum NF54 infected in normal type A human erythrocytes; assay type: functional
Summary of the method: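 Resistance index computed as IC50 against K1 divided by IC50 against NF54, both from the pLDH assay.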

Plasmodium falciparum [3] = assay: Antimalarial activity against chloroquine-sensitive Plasmodium falciparum NF54 infected in normal type A human erythrocytes incubated for 72 hrs by spectrophotometry based parasite lactate dehydrogenase assay; assay type: functional, organism-based; settings: NF54, 72 h
Summary of the method: (§1)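 Modified parasite lactate dehydrogenase (pLDH) assay run in parallel on CQ-sensitive NF54 and CQ-resistant K1 strains, with chloroquine as positive control. […], 37 °C, and the readout gave IC50.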

Plasmodium falciparum [4] = assay: Antimalarial activity against chloroquine-resistant Plasmodium falciparum K1 infected in normal type A human erythrocytes incubated for 72 hrs by spectrophotometry based parasite lactate dehydrogenase assay; assay type: functional, organism-based; settings: K1, 72 h; summary of the method: as §1
[5] = Selectivity index, ratio of IC50 for CHO cells to IC50 for chloroquine-resistant Plasmodium falciparum K1 infected in normal type A human erythrocytes; assay type: toxicity, cell-based; settings: Chinese hamster; read-out: Ratio IC50
Summary of the method: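 Selectivity index computed as IC50 in Chinese hamster ovary cells, measured by MTT reduction to formazan, divided by IC50 against K1 from the pLDH assay.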

Plasmodium falciparum [6] = assay: Potency index, ratio of IC50 for […] to IC50 for test compound for antimalarial activity against chloroquine-resistant Plasmodium falciparum K1 infected in normal type A human erythrocytes incubated for 72 hrs by spectrophotometry based parasite lactate dehydrogenase assay; assay type: functional
[7] = Aqueous stability of the compound in pH 7.4 HEPES-buffer at 1 mg/ml at 37 degC after 72 hrs by UV spectroscopic method; assay type: physicochemical; settings: pH 7.4, 72 h
Summary of the method: (§2)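 Test compound at 1 mg/ml in aqueous HEPES-containing buffer, held at 37 °C for 72 h to check for degradation. pH 7.4 matches the pLDH antimalarial assay medium. pH 4.5 approximates the parasite's acidic digestive vacuole. Conditions mirror the pLDH assay procedure.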

[8] = Aqueous stability of the compound in pH 4.5 HEPES-buffer at 1 mg/ml at 37 degC after 72 hrs by UV spectroscopic method; assay type: physicochemical; settings: pH 4.5, 72 h; summary of the method: as §2

Compound | IC50 (CHO) [nM] | Ratio IC50 [1] | Ratio IC50 [2] | IC50 (Plasmodium falciparum [3]) [nM] | IC50 (Plasmodium falciparum [4]) [nM] | selectivity ratio [5] | Ratio IC50 (Plasmodium falciparum [6]) | Stability [7] | Stability [8]
OC12CC3CC(CC(C3)N1CCCCNc1ccnc3cc(Cl)ccc13)C2 | 37900 | 6.59 | 5.84 | 33.9 | 198 | 191 | – | – | –
OC12CC3CC(CC(C3)N1CCNc1ccnc3cc(Cl)ccc13)C2 | > 279000 | 18.23 | 2.11 | 46.9 | 98.9 | > 2820 | 3 - 4 | – | –
OC12CC3CC(CC(C3)N1CCCNc1ccnc3cc(Cl)ccc13)C2 | 45200 | 8.86 | 4.34 | 22.3 | 96.8 | 467 | 3 - 4 | – | –
Clc1ccc2c(NCCN=C3C4CC5CC(C4)CC3C5)ccnc2c1 | 98500 | 10.8 | 3.56 | 26.3 | 93.8 | 1050 | 3 - 4 | – | –
Clc1ccc2c(NCCCCCCN=C3C4CC5CC(C4)CC3C5)ccnc2c1 | > 103000 | 2.74 | 14.02 | 113 | 1580 | 104 | – | – | –
OC12CC3CC(CC(C3)N1CCCCCCNc1ccnc3cc(Cl)ccc13)C2 | 80800 | 10.09 | 3.81 | 112 | 284 | 285 | – | – | –
OC12C3C4CC5C6C4C1C6C(C53)N2CCNc1ccnc2cc(Cl)ccc12 (centres undefined) | – | 5.22 | 7.36 | 9.84 | 72.6 | 131 | – | – | –
Clc1ccc2c(NCCCN=C3C4CC5CC(C4)CC3C5)ccnc2c1 | 66400 | 2.4 | – | 5 | 192 | 346 | – | Stable | Unstable
Clc1ccc2c(NCCCCN=C3C4CC5CC(C4)CC3C5)ccnc2c1 | 57100 | 5.32 | 7.23 | 108 | 784 | 73 | – | – | –
CCN(CC)CCCC(C)Nc1ccnc2cc(Cl)ccc12 (centres undefined) [CHLOROQUINE] | 57800 | – | – | – | – | – | – | – | –
CC[C@H]1CN2CCc3cc(OC)c(OC)cc3[C@@H]2C[C@@H]1C[C@H]1NCCc2cc(OC)c(OC)cc21 [EMETINE] | 130 | – | – | – | – | – | – | – | –
